# ChEMBL document CHEMBL1909507, “Substituted phenyl 4-(2-oxoimidazolidin-1-yl)benzenesulfonamides as antimitotics. Antiproliferative, antiangiogenic and antitumoral activity, and quantitative structure-activity relationships” (Eur J Med Chem, 2011)
# Calls of active or inactive are those of the source. The rule behind the calls is not given here.
# Columns and labels:
# CCRF-CEM [1] = experiment: Ratio of IC50 for human multidrug-resistant CEM/VLB cells to IC50 for human CEM cells; type: functional
# Method in brief: (§1)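 Each ratio is the IC50 in the resistant line divided by the IC50 in its parental line (CHO for CHO-TAX 5-6 and CHO-VV 3-2; CEM for CEM-VLB).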
# CHO-TAX 5-6 [2] = experiment: Ratio of IC50 for paclitaxel-resistant CHO-TAX 5-6 cells to IC50 for CHO cells; type: functional, Cricetulus griseus; method in brief: as §1
# HT-1080 [3] = experiment: Antiproliferative activity against human HT1080 after 48 hrs by SRB assay; type: functional, cell-based; conditions: HT-1080, 48 h
# Method in brief: (§2)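 Adherent cells were seeded per line (e.g. HT-29 5000, M21 3500, MCF7 7500, CHO and CHO-VV 3-2 and CHO-TAX 5-6 1000 cells/well) and grown 24 h at 37 °C, 5% CO₂. DMSO-solubilized drug was diluted in medium and added at 1000–0.98 nM for 48 h. Cells were fixed with cold 10% TCA and stained with 0.1% sulforhodamine B, with absorbance read at 530–565 nm.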
# L1210 = experiment: Antiproliferative activity against mouse L1210 after 48 hrs by SRB assay; type: functional, cell-based; conditions: L1210, 48 h
# M21 [4] = experiment: Cell cycle arrest in human M21 cells assessed as accumulation at G0/G1 phase at 5 times IC50 after 24 hrs using propidium iodide staining by flow cytometric analysis (reference value: 61%); type: functional
# Method in brief: (§3)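 Cells were trypsinized, fixed in ice-cold ethanol, treated with RNase, and stained with propidium iodide (1 mg/mL stock) for 1 h on ice. Cell-cycle distribution was measured by flow cytometry.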
# MDA-MB-231 [5] = experiment: Antiproliferative activity against human MDA-MB-231 after 48 hrs by SRB assay; type: functional, cell-based; conditions: MDA-MB-231, 48 h
# MDA-MB-231 [6] = experiment: Displacement of N,N'-ethylenebis(iodoacetamide) from beta-tubulin colchicine-binding site in human MDA-MB-231 cells at 1000 times IC50 preincubated for 2 hrs before N,N'-ethylenebis(iodoacetamide) addition measured after 1.5 hrs by chemiluminescence assay; type: cell-based
# Method in brief: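 EBI (100, final) was added for 1.5 h at 37 °C with drug present; control was 0.5% DMSO. Sonicated lysates (20 µg protein) were run on 10% SDS-PAGE and blotted with anti-β-tubulin TUB 2.1. The β-tubulin–EBI adduct was scored by ECL.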
# M21 [7] = experiment: Disruption of cytoskeleton microtubule structure of human M21 cells at 5 times IC50 after 16 hrs by indirect immunofluorescence assay; type: functional, cell-based
# Method in brief: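 Cells were fixed in 3.7% formaldehyde, permeabilized with saponin, and stained with anti-β-tubulin TUB 2.1, Alexa-488 anti-mouse secondary and DAPI. Fluorescence microscopy was used for imaging.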
# CHO-TAX 5-6 [8] = experiment: Antiproliferative activity against paclitaxel-resistant CHO-TAX 5-6 cells after 48 hrs by SRB assay; type: functional, cell-based; conditions: Cricetulus griseus, CHO-TAX 5-6, 48 h; method in brief: as §2
# M21 [9] = experiment: Antiproliferative activity against human M21 cells after 48 hrs by SRB assay; type: functional, cell-based; conditions: M21, 48 h; method in brief: as §2
# M21 [10] = experiment: Cell cycle arrest in human M21 cells assessed as accumulation at G2/M phase at 5 times IC50 after 24 hrs using propidium iodide staining by flow cytometric analysis (reference value: 9%); type: functional; method in brief: as §3
# SK-OV-3 = experiment: Antiproliferative activity against human SKOV3 after 48 hrs by SRB assay; type: functional, cell-based; conditions: SK-OV-3, 48 h; method in brief: as §2
# [11] = Antiproliferative activity against mouse P388D1 after 48 hrs by SRB assay; conditions: P388D1, 48 h
# K562 = experiment: Antiproliferative activity against human K562 after 48 hrs by SRB assay; type: functional, cell-based; conditions: K562, 48 h
# HT-1080 [12] = experiment: Antitumor activity against human HT1080 cells xenografted in chicken chorioallantoic membrane assessed as inhibition of tumor growth at 3 ug, iv measured on day 17 by CAM assay; type: functional
# Method in brief: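 Fertilized chicken eggs were incubated 10 days, then 3.5 × 10⁵ HT-1080 cells/egg were applied to the exposed chorioallantoic membrane. On day 11, drug was given iv in DMSO diluted in excipient (ethanol:cremophor:PBS 6.25:6.25:87.5). Read-out was tumor wet weight as % of untreated eggs, plus chick mortality. Data were pooled from two independent experiments of 10–12 eggs each.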
# HT-29 = experiment: Antiproliferative activity against human HT-29 cells after 48 hrs by SRB assay; type: functional, cell-based; conditions: HT-29, 48 h; method in brief: as §2
# CHO = experiment: Antiproliferative activity against Chinese hamster CHO after 48 hrs by SRB assay; conditions: Cricetulus griseus
# [13] = Antiproliferative activity against mouse B16F0 after 48 hrs by SRB assay
# CHO-VV 3-2 [14] = experiment: Antiproliferative activity against colchicine and vinblastine-resistant CHO-VV 3-2 cells after 48 hrs by SRB assay; type: functional, cell-based; conditions: Cricetulus griseus, CHO-VV 3-2, 48 h; method in brief: as §2
# DU-145 = experiment: Antiproliferative activity against human DU145 after 48 hrs by SRB assay; type: functional, cell-based; conditions: DU-145, 48 h
# [15] = Toxicity against fertilized chicken embryo assessed as mortality at 3 ug, iv by CAM assay; type: organism-based, Gallus gallus; conditions: in vivo, read-out: Activity
# Method in brief: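 HT-1080 fibrosarcoma cells (3.5 × 10⁵ cells/egg) grafted onto the chorioallantoic membrane of fertilized chicken eggs (10 days preincubation). On day 11, drug in DMSO diluted into excipient (ethanol:cremophor:PBS 6.25:6.25:87.5) given iv at 3 µg per egg. Chick mortality recorded over 7-day tumor growth period. Untreated eggs as negative controls and for normalization. Cumulative results from two independent experiments, 10–12 eggs each.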
# MCF7 = experiment: Antiproliferative activity against human MCF7 cells after 48 hrs by SRB assay; type: functional, cell-based; conditions: MCF7, 48 h; method in brief: as §2
# M21 [16] = experiment: Cell cycle arrest in human M21 cells assessed as accumulation at S phase at 5 times IC50 after 24 hrs using propidium iodide staining by flow cytometric analysis (reference value: 30%); type: functional; method in brief: as §3
# [17] = Antiproliferative activity against human multidrug-resistant CEM/VLB cells after 48 hrs by SRB assay; type: functional
# CHO-VV 3-2 [18] = experiment: Ratio of IC50 for colchicine and vinblastine-resistant CHO-VV 3-2 cells to IC50 for CHO cells; type: functional, Cricetulus griseus; method in brief: as §1
# CCRF-CEM [19] = experiment: Antiproliferative activity against human CEM after 48 hrs by SRB assay; type: functional, cell-based
Compound,Ratio IC50 (CCRF-CEM [1]),Ratio IC50 (CHO-TAX 5-6 [2]),IC50 (HT-1080 [3]) [nM],IC50 (L1210) [nM],Activity (M21 [4]) [%],IC50 (MDA-MB-231 [5]) [nM],Activity (MDA-MB-231 [6]),Activity (M21 [7]),IC50 (CHO-TAX 5-6 [8]) [nM],IC50 (M21 [9]) [nM],Activity (M21 [10]) [%],IC50 (SK-OV-3) [nM],IC50 [11] [nM],IC50 (K562) [nM],IC50 (HT-29) [nM],IC50 (CHO) [nM],IC50 [13] [nM],IC50 (CHO-VV 3-2 [14]) [nM],IC50 (DU-145) [nM],mortality [15] [%],other results
COc1cccc(NS(=O)(=O)c2ccc(N3CCNC3=O)cc2)c1,2.7,0.61,200,240,10,730,Active,Active,200,65,61,240,250,230,120,330,370,450,650,16,growth inhibition (GI) (HT-1080 [12]): 41%; IC50 (MCF7): 120 nM; Activity (M21 [16]): 29%; IC50 [17]: 700 nM; Ratio IC50 (CHO-VV 3-2 [18]): 1.4; IC50 (CCRF-CEM [19]): 260 nM
CCc1cccc(NS(=O)(=O)c2ccc(N3CCNC3=O)cc2)c1,2.3,0.61,200,200,0,1410,Active,Active,140,82,95,230,250,230,110,230,270,250,730,11,growth inhibition (GI) (HT-1080 [12]): 45%; IC50 (MCF7): 130 nM; Activity (M21 [16]): 5%; IC50 [17]: 450 nM; Ratio IC50 (CHO-VV 3-2 [18]): 1.1; IC50 (CCRF-CEM [19]): 200 nM
Cc1cccc(NS(=O)(=O)c2ccc(N3CCNC3=O)cc2)c1,1.9,0.65,210,180,1,1270,Active,Active,150,69,83,200,250,200,110,230,290,280,580,8,inhibition (HT-1080 [12]): inactive; IC50 (MCF7): 190 nM; Activity (M21 [16]): 16%; IC50 [17]: 370 nM; Ratio IC50 (CHO-VV 3-2 [18]): 1.2; IC50 (CCRF-CEM [19]): 200 nM
COc1cc(NS(=O)(=O)c2ccc(N3CCNC3=O)cc2)cc(OC)c1,5.9,0.67,150,110,13,340,Active,Active,220,60,59,170,200,110,78,330,280,690,700,13,growth inhibition (GI) (HT-1080 [12]): 31%; IC50 (MCF7): 170 nM; Activity (M21 [16]): 28%; IC50 [17]: 1010 nM; Ratio IC50 (CHO-VV 3-2 [18]): 2.1; IC50 (CCRF-CEM [19]): 170 nM
Cc1cc(C)cc(NS(=O)(=O)c2ccc(N3CCNC3=O)cc2)c1,2.4,0.57,150,110,1,1220,Active,Active,120,63,78,190,210,110,82,210,260,250,430,8,inhibition (HT-1080 [12]): inactive; IC50 (MCF7): 100 nM; Activity (M21 [16]): 21%; IC50 [17]: 400 nM; Ratio IC50 (CHO-VV 3-2 [18]): 1.2; IC50 (CCRF-CEM [19]): 170 nM
O=C1NCCN1c1ccc(S(=O)(=O)Nc2ccc3[nH]ccc3c2)cc1,12,0.49,230,260,27,3600,Active,Active,640,87,51,280,520,340,130,1310,770,1860,1370,8,inhibition (HT-1080 [12]): inactive; IC50 (MCF7): 170 nM; Activity (M21 [16]): 22%; IC50 [17]: 4840 nM; Ratio IC50 (CHO-VV 3-2 [18]): 1.4; IC50 (CCRF-CEM [19]): 410 nM
